High-throughput results deposited in PubChem BioAssay by The Scripps Research Institute Molecular Screening Center.
GPR7 antag – blocks human GPR7 receptor signaling. P48145. 1.1% of 290,000 active. inhibition, % at 4.4 µM. AID 1861. GPR7-expressing cells, fluorescence antagonist assay; in the data active = inhibition above about 16%, passing the limit was not always enough;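 also: cells stimulated with the agonist NPW; 0% = agonist with vehicle and 100% = vehicle without agonist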
Target sequence (P48145 whole entry, looked up): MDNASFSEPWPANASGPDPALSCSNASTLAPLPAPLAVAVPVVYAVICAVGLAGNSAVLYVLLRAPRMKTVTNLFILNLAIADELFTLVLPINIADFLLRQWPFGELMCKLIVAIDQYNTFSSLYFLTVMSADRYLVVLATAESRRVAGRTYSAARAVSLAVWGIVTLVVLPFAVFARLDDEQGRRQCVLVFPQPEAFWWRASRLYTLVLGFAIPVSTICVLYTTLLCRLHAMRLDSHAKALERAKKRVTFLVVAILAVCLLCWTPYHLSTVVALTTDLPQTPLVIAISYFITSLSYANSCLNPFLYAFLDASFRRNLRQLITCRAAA
TAAR1 antag – human TAAR1 antagonism; inhibition, % at 3 µM; CHO RD-HGA16 TAAR1, Fluo-8 calcium fluorescence, antagonist; Q96RJ0; 1.5% of 360,000 active;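 active = inhibition above a per-plate cutoff, the mean inhibition of test compounds on that plate plus 3 SD, cut at about 49% in these data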;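 also: 0% = DMSO plus EC80 beta-PEA response and 100% = DMSO alone without agonist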
Target sequence (Q96RJ0 whole entry, looked up): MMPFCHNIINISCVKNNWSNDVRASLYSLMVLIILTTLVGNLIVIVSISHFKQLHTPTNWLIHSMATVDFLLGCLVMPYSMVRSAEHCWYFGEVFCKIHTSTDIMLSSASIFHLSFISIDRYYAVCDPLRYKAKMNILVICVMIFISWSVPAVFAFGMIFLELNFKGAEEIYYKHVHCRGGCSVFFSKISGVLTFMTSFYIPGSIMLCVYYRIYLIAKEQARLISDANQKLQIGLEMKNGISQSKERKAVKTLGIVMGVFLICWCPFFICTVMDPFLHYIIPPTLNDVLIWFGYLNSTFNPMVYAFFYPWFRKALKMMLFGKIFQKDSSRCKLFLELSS
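Material: RD-HGA16 CHO cells with stable hTAAR1 and Gα16; Dosing: single nominal final test compound concentration of 3 µM; Schedule: seeding 17-24 h prior, 75-min 37 °C, 30-min RT dye loading; Detection: kinetic Fluo-8 calcium fluorescence measurement; Measure: % inhibition from peak post-agonist over basal fluorescence ratio; Benchmarks: vehicle and agonist controls.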
TAAR1 ag – agonists of human TAAR1. activation, % at 3 µM. CHO RD-HGA16 TAAR1, Fluo-8 calcium fluorescence; vehicle wells 0%, saturating PEA agonist 100%. AID 624467. 0.99% of 360,000 active;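 active = activation above the mean activation of all test compounds in the run plus 3 SD, cut at about 38% in these data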
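System: CHO-derived RD-HGA16 cells with stable Gα16 and human TAAR1 / Times: 17-24 h plating, Fluo-8 75 min 37 °C, 30 min RT / Technique: calcium-sensitive Fluo-8 signal, excitation 470-495, emission 515-575 nm / Measure: % activation relative to PEA EC100 response / Benchmarks: DMSO and PEA EC100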
OX1R antag-1 – blocks the human orexin 1 receptor | O43613 | OX1R-expressing cells, FRET antagonist read-out | inhibition, % at 6.6 µM | 1.8% of 330,000 active | AID 485270; in the data active = inhibition mostly above about 38%, no sharp cut-off; inactive = mostly below about 40%;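 also: 0% = agonist challenge alone and 100% = reference antagonist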
OX1R antag-2 – human HCRTR1 antagonism | O43613 | CHO/OX1R cells, Fluo-8 calcium fluorescence, orexin A | inhibition, % at 5 µM | 0.43% of 330,000 active | AID 434989;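 active = inhibition above its plate's threshold, mean inhibition of all tested compounds on the plate plus 3 SD, cut at about 37% in these data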;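 also: 0% = orexin A challenge wells and 100% = SB-334867-A antagonist wells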
CHO parental Ca – signal in parental CHO cells, OX1R antagonist counter-screen; parental CHO-K1, ATP-induced calcium, Fluo-8 fluorescence; inhibition, % at 5.6 µM; 0.63% of 330,000 active; AID 463079;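 active = inhibition above that plate's mean sample inhibition plus 3 SD, cut at about 26% in these data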;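 also: 0% = ATP-challenged DMSO wells and 100% = DMSO wells without ATP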
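Material: Parental CHO cells | Reagent: ATP | Compound dosing: Single nominal dose of 5.6 µM per compound | Detection: Intracellular calcium via Fluo-8 no-wash fluorescent dye | Read-out: % inhibition of ATP-induced calcium mobilization | Benchmarks: Low control ATP plus DMSO, high control DMSO only | Replicates: Singlicate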
GPR7 antag cf – human GPR7 antagonism, confirmation assay; shares compounds with GPR7 antag; GPR7-expressing cells, calcium fluorescence antagonist mode; inhibition, % at 4.4 µM; 52% of 2,400 active; in the data active = inhibition above about 24%;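 also: stimulated with the GPR7 agonist NPW; 0% = agonist plus vehicle and 100% = vehicle alone without agonist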
MCHR1 antagonist – antagonizes human MCHR1, a GPR7 antagonist counter-screen | inhibition, % at 4.4 µM | 62% of 2,400 active | MCHR1-expressing cells, fluorescence antagonist assay | AID 2148 | shares compounds with GPR7 antag; in the data active = inhibition above about 22%;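 also: 0% = vehicle with agonist and 100% = vehicle without agonist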
* marks the source's active call; other numbers are inactive results; nt = not tested or not shown. Sampled rows, rich in hits. Any-hit rate of the full collection: about 4.6%.

SMILES	GPR7 antag	TAAR1 antag	TAAR1 ag	OX1R antag-1	OX1R antag-2	CHO parental Ca	GPR7 antag cf	MCHR1 antagonist
Cc1cc(C(=O)N2CCN(c3ccccc3O)CC2)c(C)o1	nt	21.7	10.0	13.3	-21.1	-19.8	nt	nt
CC1CCN(C(=O)CCNS(=O)(=O)c2ccc3c(c2)c(=O)n(C)c(=O)n3C)CC1	-5.4	-5.8	0.7	9.7	-20.4	-14.5	nt	nt
CCNC(=O)C(=O)NCc1ccncc1	-1.0	-11.2	6.3	19.5	-10.0	8.7	nt	nt
CCCC(C)C(=O)Nc1ncc(S(=O)(=O)c2ccc([N+](=O)[O-])cc2)s1 (stereo not drawn)	64.6*	62.2*	89.5*	11.9	28.4	29.6	69.9*	87.1*
O=C(Cc1ccc([N+](=O)[O-])cc1)Nc1cccc(C(F)(F)F)c1	39.0*	17.7	11.3	24.5	-7.4	28.0*	29.9*	56.7*
CCCCN=C(C)C1=C(O)CSC1=O	-15.0	-3.2	0.9	-4.1	-0.2	-16.6	nt	nt
COc1ccc(NC(=O)c2ccc(C)cc2Cl)c([N+](=O)[O-])c1	-12.6	1.6	2.1	34.8	-22.7	8.8	nt	nt
CCCC(=O)N1CCN(c2ccc(NC(=O)c3cccs3)cc2Cl)CC1	-12.0	8.5	4.2	9.0	-33.5	-15.4	nt	nt
COc1ccc(-c2cc(-c3c(O)c(OC)c4occc4c3OC)[nH]n2)cc1	-7.3	6.6	6.1	19.3	-21.9	-17.2	nt	nt
O=C(CSc1nnc(-c2cccc(S(=O)(=O)N3CCCC3)c2)n1-c1ccccc1)Nc1ccc(C(=O)O)cc1	26.4*	-10.4	1.7	8.2	-15.6	-13.7	10.6	13.1
c1ccc(CNCCC(Cc2ccccc2)c2ccco2)cc1 (stereo not drawn)	23.3*	-8.8	15.8	12.9	-38.0	-46.7	28.3*	35.2*
O=c1oc(-c2ccc(Cl)c(Cl)c2)nn1-c1ccc(C(F)(F)F)cn1	-13.1	-29.0	3.4	-2.4	-13.4	-6.8	nt	nt
O=C(c1ccccc1)N1N=C(c2cccs2)CC1c1ccccc1O (stereo not drawn)	-12.6	-9.9	4.2	7.6	-29.3	-3.9	nt	nt
O=C(N/C(=C\c1cccc([N+](=O)[O-])c1)C(=O)N1CCOCC1)c1ccc([N+](=O)[O-])cc1	22.8*	-7.4	1.8	23.7	-5.2	-6.7	0.5	-1.6
CCSc1nccc(-c2nn(-c3ccc(C)cc3)ccc2=O)n1	22.9*	-18.0	0.9	15.3	-30.1	-16.4	9.6	25.5*
CC1Cc2ccccc2N1C(=S)NC(=O)c1ccco1 (stereo not drawn)	-12.5	-9.8	-0.9	10.9	-6.7	-6.8	nt	nt
CN(C)CCNS(=O)(=O)c1ccc(N2CCN(c3ccc(F)cc3)CC2)c([N+](=O)[O-])c1	23.0*	14.5	19.6	22.7	-8.4	4.6	36.2*	32.3*
Cc1cc(Cl)ccc1OCC(O)CNCCc1ccc(S(N)(=O)=O)cc1 (stereo not drawn)	67.5*	8.0	3.2	1.2	-14.3	-5.4	65.6*	72.8*
O=[N+]([O-])c1ccc2nc(-c3ccccc3[N+](=O)[O-])[nH]c2c1	25.0*	-9.4	10.7	25.2	-9.2	-4.1	3.0	3.7
CC(=O)c1c(C)[nH]c(C(=O)Nc2cccc(C(F)(F)F)c2)c1C	33.1*	9.2	9.0	70.3*	44.8*	37.4*	4.4	59.0*
CCC(NC(=O)c1ccc2nc(Cc3ccc(OC)cc3)oc2c1)c1ccncc1 (stereo not drawn)	45.7*	32.7	8.8	18.9	3.5	23.7	39.4*	70.2*
CCOC(=O)c1c(-c2ccccc2)oc2ccc(OCC(O)CNCCN(C)C)cc12 (stereo not drawn)	72.3*	15.9	2.8	-0.9	-21.6	4.8	60.0*	69.3*
CCCCN(C=O)c1c(CC)nc2ccc(C(=O)N(C)Cc3ccco3)cn12	nt	-6.1	1.8	nt	nt	nt	nt	nt
O=C(C1=NOC2(C1)C(=O)Nc1ccccc12)N1CCCC1 (stereo not drawn)	nt	-6.1	0.8	nt	nt	nt	nt	nt
COc1ccc(NC(=O)CS(=O)CC(=O)NCC2OCCc3ccccc32)cc1 (stereo not drawn)	-5.5	-13.9	9.8	26.9	-15.5	-9.2	nt	nt
SMILES	GPR7 antag	TAAR1 antag	TAAR1 ag	OX1R antag-1	OX1R antag-2	CHO parental Ca	GPR7 antag cf	MCHR1 antagonist
O=C(COc1ncnc2ccccc12)Nc1cccc([N+](=O)[O-])c1	4.5	-5.2	0.1	14.4	2.2	-1.3	nt	nt
CCC(C)(C)c1ccc(OCCCC[n+]2cccc(C)c2)c(C(C)(C)CC)c1	21.1*	-16.4	31.6	nt	nt	nt	77.7*	90.5*
O=C(c1ccc(S(=O)(=O)Nc2ccccc2)cc1)N1CCCCCCC1	25.0*	25.7	32.7	19.4	-27.5	-15.8	19.4	16.7
CCN(c1ccccc1)S(=O)(=O)c1ccc(OC)c(NC(=O)CN2C(=O)NC(C)(C)C2=O)c1	nt	5.0	0.0	1.4	-8.7	-8.1	nt	nt
C=CCNc1oc(COc2ccc(C)cc2)nc1C#N	24.2*	1.5	-1.2	17.1	-1.5	-10.4	6.6	16.7
COC(=O)C1=C(C)Nc2nc(SCc3ccccc3)[nH]c(=O)c2C1c1cccs1 (stereo not drawn)	33.4*	-6.5	1.3	33.5	19.8	5.2	17.2	34.0*
N#C/C(=C1/CCCCCN1)c1nc2ccccc2s1	-3.3	-3.3	19.2	34.4	-16.0	-11.1	nt	nt
CCC[C@@H](CNC)NC[C@H](Cc1ccccc1)NCCCCc1ccccc1	41.1*	14.8	4.7	1.2	-13.2	-8.5	51.0*	71.3*
COc1ccc(N(C)S(=O)(=O)c2cccc(C(=O)NCC3CCCCC3)c2)cc1	25.9*	-10.0	3.1	nt	nt	nt	37.6*	37.5*
O=C(c1cc(-c2ccccn2)nc2ccccc12)N1CCN(c2ncccn2)CC1	1.5	16.8	4.5	18.4	-8.6	-6.4	nt	nt
COc1ccc(OC)c2c1cc(C(=O)N[C@@H](Cc1ccccc1)C(=O)O)n2C	-11.0	-6.7	4.2	nt	nt	nt	nt	nt
Cc1ccc(CC(=O)N2CCN(c3ccc([N+](=O)[O-])cc3)CC2)cc1	39.5*	3.7	-0.7	34.8	-7.9	17.0	42.6*	40.6*
COc1ccc(C2CC(=O)C(C=NCCN3CCOCC3)=C(O)C2)cc1 (stereo not drawn)	23.3*	-13.0	4.1	2.0	-14.5	-14.6	-1.5	5.1
Cc1cccc(C(=O)Nc2ccc(C(=O)/C=C/c3ccncc3)cc2)c1	46.5*	60.2*	18.3	17.0	4.9	1.8	73.5*	103.8*
COc1ccc(-c2cn(Cc3ccc([N+](=O)[O-])cc3)nn2)cc1	19.0	13.1	11.3	28.3	-15.8	-6.0	nt	nt
Cn1cc(CCC(=O)N2CCCC(CCC(=O)NCc3ccc(F)c(F)c3)C2)cn1 (stereo not drawn)	3.3	0.8	4.5	17.1	-17.3	-19.0	nt	nt
